Test results as given in ChEMBL document CHEMBL1817648, “Synthesis and in vitro antibacterial activity of a series of novel gatifloxacin derivatives” (Eur J Med Chem, 2011).
Converted amounts (≈) assume the structure as drawn.

Columns and labels:
[1] = Cytotoxicity against african green monkey Vero cells after 72 hrs by MTT assay; type: cell-based; settings: chlorocebus sabaeus
Procedure, shortened: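 Vero cells were kept in Minimum Essential Medium with Earle's salts plus 10% fetal bovine serum at 37 °C under 5% CO₂. Cells were seeded at 1 × 10⁴ per well and allowed to recover 24 h. Medium was then replaced with assay medium containing compound or no drug, and cells were exposed for 72 h. CC₅₀ is the 50% cellular cytotoxic concentration.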

Staphylococcus aureus [2] = experiment: Antibacterial activity against Staphylococcus aureus ATCC 25923 after 18 to 24 hrs by NCCLS M100-S11 two fold serial dilution method; type: functional; settings: ATCC25923
Staphylococcus aureus [3] = experiment: Antibacterial activity against methicillin-resistant Staphylococcus aureus 08-1 after 18 to 24 hrs by NCCLS M100-S11 two fold serial dilution method; type: functional
Procedure, shortened: (§1)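 Two-fold serial dilution in agar medium. MIC read as the lowest concentration giving complete inhibition of bacterial growth after incubation at 35 °C for 18–24 h.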

Staphylococcus aureus [4] = experiment: Antibacterial activity against methicillin-sensitive Staphylococcus aureus 08-1 after 18 to 24 hrs by NCCLS M100-S11 two fold serial dilution method; type: functional
[5] = test system: Staphylococcus epidermidis; experiment: Antibacterial activity against methicillin-resistant Staphylococcus epidermidis 09-4 after 18 to 24 hrs by NCCLS M100-S11 two fold serial dilution method; type: functional; procedure, shortened: as §1
[6] = test system: Staphylococcus epidermidis; experiment: Antibacterial activity against methicillin-sensitive Staphylococcus epidermidis 09-3 after 18 to 24 hrs by NCCLS M100-S11 two fold serial dilution method; type: functional; procedure, shortened: as §1
[7] = test system: Staphylococcus epidermidis; experiment: Antibacterial activity against methicillin-sensitive Staphylococcus epidermidis 09-6 after 18 to 24 hrs by NCCLS M100-S11 two fold serial dilution method; type: functional; procedure, shortened: as §1
Streptococcus pneumoniae [8] = experiment: Antibacterial activity against Streptococcus pneumoniae 08-2 after 18 to 24 hrs by NCCLS M100-S11 two fold serial dilution method; type: functional
Streptococcus pneumoniae [9] = experiment: Antibacterial activity against Streptococcus pneumoniae 08-4 after 18 to 24 hrs by NCCLS M100-S11 two fold serial dilution method; type: functional
Enterococcus faecium [10] = experiment: Antibacterial activity against Enterococcus faecium 08-2 after 18 to 24 hrs by NCCLS M100-S11 two fold serial dilution method; type: functional
Enterococcus faecium [11] = experiment: Antibacterial activity against Enterococcus faecium 08-7 after 18 to 24 hrs by NCCLS M100-S11 two fold serial dilution method; type: functional
Enterococcus faecalis [12] = experiment: Antibacterial activity against Enterococcus faecalis 08-10 after 18 to 24 hrs by NCCLS M100-S11 two fold serial dilution method; type: functional
Enterococcus faecalis [13] = experiment: Antibacterial activity against Enterococcus faecalis 08-12 after 18 to 24 hrs by NCCLS M100-S11 two fold serial dilution method; type: functional
Escherichia coli [14] = experiment: Antibacterial activity against Escherichia coli ATCC 25922 after 18 to 24 hrs by NCCLS M100-S11 two fold serial dilution method; type: functional; settings: ATCC25922
Escherichia coli [15] = experiment: Antibacterial activity against Escherichia coli 08-21 after 18 to 24 hrs by NCCLS M100-S11 two fold serial dilution method; type: functional
Escherichia coli [16] = experiment: Antibacterial activity against Escherichia coli 08-22 after 18 to 24 hrs by NCCLS M100-S11 two fold serial dilution method; type: functional
Klebsiella pneumoniae [17] = experiment: Antibacterial activity against Klebsiella pneumoniae 09-22 after 18 to 24 hrs by NCCLS M100-S11 two fold serial dilution method; type: functional
Pseudomonas aeruginosa [18] = experiment: Antibacterial activity against Pseudomonas aeruginosa ATCC 27853 after 18 to 24 hrs by NCCLS M100-S11 two fold serial dilution method; type: functional
Pseudomonas aeruginosa [19] = experiment: Antibacterial activity against Pseudomonas aeruginosa 09-32 after 18 to 24 hrs by NCCLS M100-S11 two fold serial dilution method; type: functional
Pseudomonas aeruginosa [20] = experiment: Antibacterial activity against Pseudomonas aeruginosa 09-33 after 18 to 24 hrs by NCCLS M100-S11 two fold serial dilution method; type: functional
Pseudomonas aeruginosa [21] = experiment: Antibacterial activity against Pseudomonas aeruginosa 09-34 after 18 to 24 hrs by NCCLS M100-S11 two fold serial dilution method; type: functional
Klebsiella pneumoniae [22] = experiment: Antibacterial activity against Klebsiella pneumoniae 09-23 after 18 to 24 hrs by NCCLS M100-S11 two fold serial dilution method; type: functional

SMILES	CC50 at 72 h [1]	MIC (Staphylococcus aureus [2])	MIC (Staphylococcus aureus [3])	MIC (Staphylococcus aureus [4])	MIC [5]	MIC [6]	MIC [7]	MIC (Streptococcus pneumoniae [8])	MIC (Streptococcus pneumoniae [9])	MIC (Enterococcus faecium [10])	MIC (Enterococcus faecium [11])	MIC (Enterococcus faecalis [12])	MIC (Enterococcus faecalis [13])	MIC (Escherichia coli [14])	MIC (Escherichia coli [15])	MIC (Escherichia coli [16])	MIC (Klebsiella pneumoniae [17])	MIC (Pseudomonas aeruginosa [18])	MIC (Pseudomonas aeruginosa [19])	MIC (Pseudomonas aeruginosa [20])	further results
COc1c(N2CCN(CC/C(C)=N/NC(N)=O)C(C)C2)c(F)cc2c(=O)c(C(=O)O)cn(C3CC3)c12 (configuration not stated)	31.2 µg/mL (≈ 62.2 µM)	0.5 µg/mL (≈ 0.995 µM)	2 µg/mL (≈ 3.98 µM)	1 µg/mL (≈ 1.99 µM)	1 µg/mL (≈ 1.99 µM)	0.25 µg/mL (≈ 0.497 µM)	0.25 µg/mL (≈ 0.497 µM)	8 µg/mL (≈ 15.9 µM)	2 µg/mL (≈ 3.98 µM)	8 µg/mL (≈ 15.9 µM)	8 µg/mL (≈ 15.9 µM)	8 µg/mL (≈ 15.9 µM)	8 µg/mL (≈ 15.9 µM)	2 µg/mL (≈ 3.98 µM)	8 µg/mL (≈ 15.9 µM)	4 µg/mL (≈ 7.96 µM)	1 µg/mL (≈ 1.99 µM)	4 µg/mL (≈ 7.96 µM)	0.25 µg/mL (≈ 0.497 µM)	16 µg/mL (≈ 31.8 µM)	MIC (Pseudomonas aeruginosa [21]): 2 µg/mL (≈ 3.98 µM); MIC (Klebsiella pneumoniae [22]): 2 µg/mL (≈ 3.98 µM)
COc1c(N2CCN(CC#N)C(C)C2)c(F)cc2c(=O)c(C(=O)O)cn(C3CC3)c12 (configuration not stated)	354 µg/mL (≈ 853 µM)	1 µg/mL (≈ 2.41 µM)	1 µg/mL (≈ 2.41 µM)	1 µg/mL (≈ 2.41 µM)	0.25 µg/mL (≈ 0.603 µM)	0.25 µg/mL (≈ 0.603 µM)	0.25 µg/mL (≈ 0.603 µM)	8 µg/mL (≈ 19.3 µM)	1 µg/mL (≈ 2.41 µM)	8 µg/mL (≈ 19.3 µM)	8 µg/mL (≈ 19.3 µM)	8 µg/mL (≈ 19.3 µM)	8 µg/mL (≈ 19.3 µM)	4 µg/mL (≈ 9.65 µM)	8 µg/mL (≈ 19.3 µM)	8 µg/mL (≈ 19.3 µM)	2 µg/mL (≈ 4.83 µM)	2 µg/mL (≈ 4.83 µM)	0.25 µg/mL (≈ 0.603 µM)	32 µg/mL (≈ 77.2 µM)	MIC (Pseudomonas aeruginosa [21]): 2 µg/mL (≈ 4.83 µM); MIC (Klebsiella pneumoniae [22]): 2 µg/mL (≈ 4.83 µM)
CCO/N=C(\C)CCN1CCN(c2c(F)cc3c(=O)c(C(=O)O)cn(C4CC4)c3c2OC)CC1C (configuration not stated)	88.4 µg/mL (≈ 181 µM)	64 µg/mL (≈ 131 µM)	16 µg/mL (≈ 32.7 µM)	128 µg/mL (≈ 262 µM)	0.5 µg/mL (≈ 1.02 µM)	0.5 µg/mL (≈ 1.02 µM)	0.5 µg/mL (≈ 1.02 µM)	128 µg/mL (≈ 262 µM)	> 128 µg/mL	> 128 µg/mL	> 128 µg/mL	> 128 µg/mL	> 128 µg/mL	> 128 µg/mL	> 128 µg/mL	> 128 µg/mL	128 µg/mL (≈ 262 µM)	> 128 µg/mL	128 µg/mL (≈ 262 µM)	> 128 µg/mL	MIC (Pseudomonas aeruginosa [21]): > 128 µg/mL; MIC (Klebsiella pneumoniae [22]): > 128 µg/mL
COc1c(N2CCN(CCC(C)=O)C(C)C2)c(F)cc2c(=O)c(C(=O)O)cn(C3CC3)c12 (configuration not stated)	9.84 µg/mL (≈ 22.1 µM)	0.06 µg/mL (≈ 0.135 µM)	0.5 µg/mL (≈ 1.12 µM)	0.25 µg/mL (≈ 0.561 µM)	0.25 µg/mL (≈ 0.561 µM)	0.25 µg/mL (≈ 0.561 µM)	0.25 µg/mL (≈ 0.561 µM)	4 µg/mL (≈ 8.98 µM)	0.25 µg/mL (≈ 0.561 µM)	4 µg/mL (≈ 8.98 µM)	4 µg/mL (≈ 8.98 µM)	4 µg/mL (≈ 8.98 µM)	4 µg/mL (≈ 8.98 µM)	0.5 µg/mL (≈ 1.12 µM)	4 µg/mL (≈ 8.98 µM)	0.5 µg/mL (≈ 1.12 µM)	0.5 µg/mL (≈ 1.12 µM)	1 µg/mL (≈ 2.24 µM)	0.25 µg/mL (≈ 0.561 µM)	4 µg/mL (≈ 8.98 µM)	MIC (Pseudomonas aeruginosa [21]): 0.5 µg/mL (≈ 1.12 µM); MIC (Klebsiella pneumoniae [22]): 0.5 µg/mL (≈ 1.12 µM)
CCO/N=C(\C)CN1CCN(c2c(F)cc3c(=O)c(C(=O)O)cn(C4CC4)c3c2OC)CC1C (configuration not stated)	31.2 µg/mL (≈ 65.9 µM)	0.125 µg/mL (≈ 0.263 µM)	0.25 µg/mL (≈ 0.527 µM)	0.25 µg/mL (≈ 0.527 µM)	0.25 µg/mL (≈ 0.527 µM)	0.25 µg/mL (≈ 0.527 µM)	0.25 µg/mL (≈ 0.527 µM)	> 128 µg/mL	2 µg/mL (≈ 4.21 µM)	> 128 µg/mL	> 128 µg/mL	> 128 µg/mL	> 128 µg/mL	128 µg/mL (≈ 270 µM)	> 128 µg/mL	> 128 µg/mL	> 128 µg/mL	> 128 µg/mL	> 128 µg/mL	> 128 µg/mL	MIC (Pseudomonas aeruginosa [21]): > 128 µg/mL; MIC (Klebsiella pneumoniae [22]): > 128 µg/mL
CO/N=C(\C)CN1CCN(c2c(F)cc3c(=O)c(C(=O)O)cn(C4CC4)c3c2OC)CC1C (configuration not stated)	49.6 µg/mL (≈ 108 µM)	0.5 µg/mL (≈ 1.09 µM)	> 128 µg/mL	0.25 µg/mL (≈ 0.543 µM)	0.5 µg/mL (≈ 1.09 µM)	0.5 µg/mL (≈ 1.09 µM)	4 µg/mL (≈ 8.69 µM)	64 µg/mL (≈ 139 µM)	2 µg/mL (≈ 4.34 µM)	> 128 µg/mL	> 128 µg/mL	> 128 µg/mL	> 128 µg/mL	64 µg/mL (≈ 139 µM)	> 128 µg/mL	> 128 µg/mL	> 128 µg/mL	32 µg/mL (≈ 69.5 µM)	64 µg/mL (≈ 139 µM)	> 128 µg/mL	MIC (Pseudomonas aeruginosa [21]): > 128 µg/mL; MIC (Klebsiella pneumoniae [22]): > 128 µg/mL
